Active and inactive are the calls of the source.
What was measured:
[1] = target: T1, Transient receptor potential cation channel subfamily V member 1 (Homo sapiens, UniProt Q8NER1); experiment: Displacement of [3H]-RTX from human TRPV1 expressed in CHO cells incubated for 60 mins by radioligand competition assay based scintillation counting method; assay type: cell-based
[2] = target: T1, Transient receptor potential cation channel subfamily V member 1; experiment: Agonist activity at human TRPV1 expressed in CHO cells assessed as increase in 45Ca2+ uptake incubated for 5 mins by liquid scintillation counting method; assay type: cell-based
Method in brief: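 Human or rat TRPV1 heterologously expressed in CHO cells; agonism read as 45Ca2+ uptake, run as previously described. Values are the mean of at least three experiments.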

[3] = target: Transient receptor potential cation channel subfamily V member 1 (Rattus norvegicus, UniProt O35433); experiment: Displacement of [3H]-RTX from rat TRPV1 expressed in CHO cells incubated for 60 mins by radioligand competition assay based scintillation counting method; assay type: cell-based
[4] = target: Transient receptor potential cation channel subfamily V member 1 (Rattus norvegicus) (UniProt O35433); experiment: Potency index, ratio of Ki of capsaicin to Ki for displacement of [3H]RTX from rat TRPV1 expressed in CHO cells incubated for 60 mins by scintillation counting method; assay type: cell-based
[5] = target: T1, Transient receptor potential cation channel subfamily V member 1; experiment: Partial agonist activity at human TRPV1 expressed in CHO cells assessed as maximal increase in 45Ca2+ uptake incubated for 5 mins by liquid scintillation counting method relative to capsaicin; assay type: cell-based
Method in brief: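 Human or rat TRPV1 heterologously expressed in CHO cells; functional agonism read as 45Ca2+ uptake. Values are means of at least three experiments.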

[6] = target: T1, Transient receptor potential cation channel subfamily V member 1; experiment: Potency index, ratio of EC50 of capsaicin to EC50 of compound for agonist activity at human TRPV1 expressed in CHO cells assessed as increase in 45Ca2+ uptake incubated for 5 mins by liquid scintillation counting method; assay type: cell-based
[7] = target: T1, Transient receptor potential cation channel subfamily V member 1; experiment: Potency index, ratio of EC50 of zu-capsaicin to EC50 of compound for agonist activity at human TRPV1 expressed in CHO cells assessed as increase in 45Ca2+ uptake incubated for 5 mins by liquid scintillation counting method; assay type: cell-based
[8] = target: Transient receptor potential cation channel subfamily A member 1 (Mus musculus) (UniProt Q8BLA8); experiment: Agonist activity at mouse TRPA1 expressed in HEK293 cells assessed as increase in calcium influx at 0.3 to 30 uM incubated for 1 min by Fluo-4-AM dye based FLIPR assay; assay type: cell-based
Method in brief: (§1)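 Cells individually transfected with a single TRP channel (TRPV1, hTRPA1, mTRPA1, mTRPV3 or mTRPM8). Intracellular calcium influx recorded by FLIPR after the test compound was applied. Each cell type was also challenged with an agonist suited to its own TRP channel.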

[9] = target: T2, Transient receptor potential cation channel subfamily V member 3 (Mus musculus) (UniProt Q8K424); experiment: Agonist activity at mouse TRPV3 expressed in HEK293 cells assessed as increase in calcium influx at 0.3 to 30 uM incubated for 1 min by Fluo-4-AM dye based FLIPR assay; assay type: cell-based; method in brief: as §1
T2 sequence (whole entry): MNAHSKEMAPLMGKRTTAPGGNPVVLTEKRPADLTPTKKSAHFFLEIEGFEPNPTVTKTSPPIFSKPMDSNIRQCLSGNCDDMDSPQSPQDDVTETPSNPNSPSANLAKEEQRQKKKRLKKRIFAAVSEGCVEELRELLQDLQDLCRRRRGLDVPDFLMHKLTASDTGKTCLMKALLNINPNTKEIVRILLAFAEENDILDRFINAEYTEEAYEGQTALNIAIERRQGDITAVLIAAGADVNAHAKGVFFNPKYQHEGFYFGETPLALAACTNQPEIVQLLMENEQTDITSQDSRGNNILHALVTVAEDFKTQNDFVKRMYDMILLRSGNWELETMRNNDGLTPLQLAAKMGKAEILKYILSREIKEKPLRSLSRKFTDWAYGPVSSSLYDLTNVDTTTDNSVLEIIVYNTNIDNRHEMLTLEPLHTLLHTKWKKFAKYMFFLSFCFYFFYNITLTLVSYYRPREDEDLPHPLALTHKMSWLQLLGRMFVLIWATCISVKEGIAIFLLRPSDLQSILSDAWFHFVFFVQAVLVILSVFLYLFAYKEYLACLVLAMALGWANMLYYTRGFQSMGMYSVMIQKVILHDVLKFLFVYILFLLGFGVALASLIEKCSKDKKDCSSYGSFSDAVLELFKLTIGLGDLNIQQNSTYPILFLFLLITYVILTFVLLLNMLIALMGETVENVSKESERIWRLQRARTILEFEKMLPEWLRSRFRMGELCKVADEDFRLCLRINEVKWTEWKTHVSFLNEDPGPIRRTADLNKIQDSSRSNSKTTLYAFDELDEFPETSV

[10] = system: Rattus norvegicus; experiment: Analgesic activity in ip dosed L5/L6 spinal nerve ligation-induced neuropathic pain Sprague-Dawley rat model assessed as increase in paw withdrawal threshold in response to von frey filament compound administered at day 14 after ligation and measured up to 1.5 hrs after drug dosing by up and down method; assay type: functional
Method in brief: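 Rat spinal nerve ligation model of neuropathic pain. Compound was given i.p. at 1, 2, 5 or 10 mg/kg; a gabapentin 65 mg/kg i.p. arm and a saline i.p. arm were run alongside. Von Frey withdrawal thresholds were taken pre-surgery and on days 1, 7 and 14, then at 0.5, 1 and 1.5 h post-dose. Mean±SEM, n=7-8.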

[11] = system: Mus musculus; experiment: Induction of hypothermia in ip dosed ICR mouse assessed as decrease in body temperature measured for 7 hrs; assay type: functional, organism-based
[12] = system: Mus musculus; experiment: (§2) Analgesic activity in ip dosed formalin-induced nociception ICR mouse model assessed as reduction in pain behaviour by measuring less licking of formalin injected hind paw pretreated with compound 30 mins prior to formalin induction measured during first phase (0-5 mins after formalin injection) by formalin test; assay type: functional
Method in brief: (§3)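 Mice were dosed i.p. with 0.1–10 mg/kg, with vehicle and gabapentin (50, 100 mg/kg i.p.) arms. 2% formalin was injected into the dorsal hindpaw, and paw-licking time was recorded for the first phase (5 min) and the second phase (20–30 min). ED50 was taken from the dose–response. Mean±SEM, n=8.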

[13] = system: Mus musculus; experiment: as §2, with “against” for “in ip dosed”, “paw at 1 mg/kg, ip” for “paw”, “second” for “first”, “(20-30” for “(0-5”; assay type: functional; method in brief: as §3
[14] = system: Mus musculus; experiment: Antiallodynic activity against capsaicin-induced mechanical allodynia ICR mouse model assessed as inhibition of mechanical hyperalgesia administered topically 30 mins before capsaicin injection and measured over 5 mins; assay type: functional, organism-based
[15] = Toxicity in ICR mouse assessed as ear edema administered topically and measured after 30 mins; details: in vivo, topical_or_ocular, 0.5 h
Method in brief: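 Ear swelling test: a solution of the agent was applied to mouse ears, and ear punch biopsies were collected 30 min later and weighed.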

[16] = Toxicity in ip dosed ICR mouse administered as single dose; assay type: organism-based; details: in vivo
[17] = Toxicity in po dosed ICR mouse administered as single dose; assay type: organism-based; details: in vivo
[18] = Genotoxicity in Salmonella typhimurium TA97 incubated for 48 hrs by Ames test; assay type: toxicity; details: salmonella enterica subsp. enterica serovar typhimurium
[19] = Genotoxicity in CHO-WBLT cells assessed as chromosomal aberration incubated for 6 hrs in presence of rat S9 by Q-banding technique; assay type: toxicity, subcellular, Cricetulus griseus; details: chinese hamster, s9, 6 h
[20] = Genotoxicity in Salmonella typhimurium TA102 incubated for 48 hrs in presence of rat S9 by Ames test; assay type: toxicity, subcellular; details: salmonella enterica subsp. enterica serovar typhimurium, s9, 48 h
[21] = Genotoxicity in Salmonella typhimurium TA1538 incubated for 48 hrs in presence of rat S9 by Ames test; assay type: toxicity, subcellular; details: salmonella enterica subsp. enterica serovar typhimurium, s9, 48 h

T1 sequence (Q8NER1 whole entry): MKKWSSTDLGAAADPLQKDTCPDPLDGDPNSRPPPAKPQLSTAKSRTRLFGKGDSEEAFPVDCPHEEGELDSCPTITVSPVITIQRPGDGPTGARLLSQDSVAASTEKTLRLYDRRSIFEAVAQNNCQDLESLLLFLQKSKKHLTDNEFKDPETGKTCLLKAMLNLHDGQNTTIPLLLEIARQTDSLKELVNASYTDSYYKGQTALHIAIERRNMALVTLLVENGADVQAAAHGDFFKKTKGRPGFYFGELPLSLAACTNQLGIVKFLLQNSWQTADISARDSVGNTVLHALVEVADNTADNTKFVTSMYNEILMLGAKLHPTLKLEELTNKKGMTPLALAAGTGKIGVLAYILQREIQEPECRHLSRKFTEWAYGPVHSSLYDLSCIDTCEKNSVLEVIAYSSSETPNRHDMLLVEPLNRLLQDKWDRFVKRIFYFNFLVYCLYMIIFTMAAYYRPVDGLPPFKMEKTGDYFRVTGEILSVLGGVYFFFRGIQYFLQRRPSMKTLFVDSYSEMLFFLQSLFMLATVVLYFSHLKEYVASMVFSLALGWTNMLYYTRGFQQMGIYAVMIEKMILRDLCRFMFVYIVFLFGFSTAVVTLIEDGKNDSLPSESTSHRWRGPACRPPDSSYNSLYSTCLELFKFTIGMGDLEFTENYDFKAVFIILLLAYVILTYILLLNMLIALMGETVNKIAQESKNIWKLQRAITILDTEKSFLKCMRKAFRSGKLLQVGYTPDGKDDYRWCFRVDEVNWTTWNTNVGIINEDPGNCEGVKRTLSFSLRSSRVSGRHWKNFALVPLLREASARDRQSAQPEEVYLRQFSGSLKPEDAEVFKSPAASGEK
Sequence of Transient receptor potential cation channel subfamily V member 1 (Rattus norvegicus, UniProt O35433) (O35433 whole entry): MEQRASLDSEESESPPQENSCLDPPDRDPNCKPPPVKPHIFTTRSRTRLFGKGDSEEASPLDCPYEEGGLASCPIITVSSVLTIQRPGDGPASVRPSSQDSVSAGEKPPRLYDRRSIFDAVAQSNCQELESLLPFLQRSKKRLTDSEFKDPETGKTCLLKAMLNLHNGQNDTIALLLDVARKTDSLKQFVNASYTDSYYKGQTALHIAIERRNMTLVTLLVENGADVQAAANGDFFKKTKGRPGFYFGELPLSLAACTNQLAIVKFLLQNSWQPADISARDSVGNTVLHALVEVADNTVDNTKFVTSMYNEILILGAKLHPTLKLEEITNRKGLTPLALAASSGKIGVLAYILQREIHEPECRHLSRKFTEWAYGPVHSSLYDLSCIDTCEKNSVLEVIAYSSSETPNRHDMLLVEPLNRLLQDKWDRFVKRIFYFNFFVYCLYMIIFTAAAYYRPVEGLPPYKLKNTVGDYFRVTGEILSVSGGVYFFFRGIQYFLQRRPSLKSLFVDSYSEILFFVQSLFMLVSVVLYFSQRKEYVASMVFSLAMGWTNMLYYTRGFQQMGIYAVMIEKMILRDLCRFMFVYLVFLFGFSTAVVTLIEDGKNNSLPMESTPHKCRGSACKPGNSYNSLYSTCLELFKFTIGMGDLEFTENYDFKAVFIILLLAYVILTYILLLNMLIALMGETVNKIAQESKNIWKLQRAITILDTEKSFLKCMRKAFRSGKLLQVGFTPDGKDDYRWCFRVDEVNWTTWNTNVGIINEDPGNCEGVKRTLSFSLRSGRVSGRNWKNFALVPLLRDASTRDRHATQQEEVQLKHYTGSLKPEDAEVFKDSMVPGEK
Sequence of Transient receptor potential cation channel subfamily V member 1 (Rattus norvegicus) (O35433 whole entry): as above
Sequence of Transient receptor potential cation channel subfamily A member 1 (Mus musculus) (Q8BLA8 whole entry): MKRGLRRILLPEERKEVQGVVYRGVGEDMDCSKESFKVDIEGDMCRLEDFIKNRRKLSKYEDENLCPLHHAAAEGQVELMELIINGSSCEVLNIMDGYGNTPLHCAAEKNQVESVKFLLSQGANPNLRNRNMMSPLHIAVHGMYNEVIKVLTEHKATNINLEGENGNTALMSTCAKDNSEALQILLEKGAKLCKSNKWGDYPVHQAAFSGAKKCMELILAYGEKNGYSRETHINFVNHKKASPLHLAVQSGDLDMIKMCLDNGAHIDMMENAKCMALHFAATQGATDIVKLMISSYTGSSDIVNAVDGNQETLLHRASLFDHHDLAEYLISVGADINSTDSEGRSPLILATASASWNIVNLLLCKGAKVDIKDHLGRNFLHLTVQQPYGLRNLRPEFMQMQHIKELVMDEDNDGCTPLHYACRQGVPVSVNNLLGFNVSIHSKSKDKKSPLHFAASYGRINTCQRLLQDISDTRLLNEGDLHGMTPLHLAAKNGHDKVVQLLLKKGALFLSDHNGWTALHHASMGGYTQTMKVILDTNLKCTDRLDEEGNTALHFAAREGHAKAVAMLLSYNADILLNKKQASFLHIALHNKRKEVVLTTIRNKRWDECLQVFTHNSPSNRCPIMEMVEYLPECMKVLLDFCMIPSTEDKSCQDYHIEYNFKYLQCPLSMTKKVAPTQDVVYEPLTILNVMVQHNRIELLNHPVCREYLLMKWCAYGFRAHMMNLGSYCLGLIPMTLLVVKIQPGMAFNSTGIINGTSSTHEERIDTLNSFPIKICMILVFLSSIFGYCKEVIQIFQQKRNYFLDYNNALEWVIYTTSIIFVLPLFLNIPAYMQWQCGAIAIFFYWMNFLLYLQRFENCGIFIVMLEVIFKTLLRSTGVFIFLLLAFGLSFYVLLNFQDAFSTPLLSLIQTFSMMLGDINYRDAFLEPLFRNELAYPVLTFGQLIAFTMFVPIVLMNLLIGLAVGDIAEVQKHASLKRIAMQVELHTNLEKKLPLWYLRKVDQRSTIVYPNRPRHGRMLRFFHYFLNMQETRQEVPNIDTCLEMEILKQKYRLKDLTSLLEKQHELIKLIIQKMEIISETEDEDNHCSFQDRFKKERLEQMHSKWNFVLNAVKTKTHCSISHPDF

CC(C)(C)c1nc(-c2cccc(Cl)c2)c(CNC(=O)Nc2ccc(CO)c(F)c2)s1
Ki [1]: 11.4 nM | EC50 [2]: 5.05 nM | Ki [3]: 23.8 nM | Ratio Ki [4]: 80 | Activity [5]: 50 to 60% | Ratio EC50 [6]: 5 | Ratio EC50 [7]: 5 | Activity [8]: inactive | Activity [9]: inactive | Activity [10]: Dose-dependent effect | ED50 [10]: 0.5 to 2 mg/kg | Activity [11]: Dose-dependent effect | Activity [12]: Dose-dependent effect | ED50 [12]: 0.79 mg/kg | MPE [13]: 100% | Activity [14]: Dose-dependent effect | Activity [15]: Non-Toxic | LD50 [16]: > 200 mg/kg | LD50 [17]: > 2000 mg/kg | Activity [18]: Non-Toxic | Activity [19]: Non-Toxic | Activity [20]: Non-Toxic | Activity [21]: Non-Toxic

From ChEMBL document CHEMBL4376835, “Discovery of Nonpungent Transient Receptor Potential Vanilloid 1 (TRPV1) Agonist as Strong Topical Analgesic” (J Med Chem, 2020)
